Data taken from paper PMC2943235 (Circulation research, 2010).
“Also recorded” adds a separate entry of the source.

Experiments:
THP-1 cells [1] = experiment: Cholesterol efflux from THP-1 cells, with or without LXR agonist; assay type: cell-based, human
THP-1 cells [2] = assay type: cell-based, human; conditions: (efflux from live cells minus fixed cells)/efflux from live cells x100%; 80 μg/ml; 4 h; compared with apoA-I
VCAM-1 = assay type: cell-based, mouse; conditions: 0.75 mg/ml; TNF-α-activated SVEC4/VCAM-1 cells
Outline: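 SVEC4/VCAM-1 mouse endothelial cells were washed, then given test peptide, apoA-I or HDL at 0.75 mg/ml final for 18 h. TNF-α was added in serum-free medium (10 ng/ml final) for 5 h, and luciferase activity was measured. Activity was expressed per mg cellular protein, relative to vehicle-treated cells, as means ± SEM.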

Substance | Capacity to support (ABCA1-dependent) cholesterol efflux, in words (THP-1 cells [1]) | Specificity of cholesterol efflux, in words (THP-1 cells [2]) | Inhibition of VCAM-1 expression, in words (VCAM-1)
EKLKAKLEELKAKLEELL- P- EKLKAKLEELKAKLEELL [ELK-2A2K2E] | exceptional capacity to support cholesterol efflux, even exceeding that of apoA-I; also recorded: very active in ABCA1-dependent cholesterol efflux | exceptional specificity | –
EWLKELLEKLLEKLKELL- P- EWLKELLEKLLEKLKELL [ELK-1W] | modest capacity for the ABC-dependent efflux | exceptional specificity | –
EKLKALLEKLLAKLKELL P- EKLKALLEKLLAKLKELL [ELK-2A] | – | – | most active peptide
EKLKAKLEELKAKLEELL- P- EKAKAALEEAKAKAEELA | very low overall capacity to support cholesterol efflux | – | –
